Source: ChEMBL document CHEMBL4725468, “Identification of 3,5-Dimethylisoxazole Derivatives as BRD4 Inhibitors for the Treatment of Colorectal Cancer” (ACS Med Chem Lett, 2020)
Activity calls are given as the source filed them. The calls are words filed in the database; no cut-off is given here.

Columns and labels:
[1] = tested on: BXPC-3; assay: Antiproliferation activity against human BxPC3 cells assessed as reduction in cell viability at 2.5 uM incubated for 48 hrs by MTT assay relative to control; assay type: functional
Procedure, shortened: (§1)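 Single-concentration screen at 2.5 μM against BxPc3 and Mia-capa2 pancreatic cancer cells. Read-out is percent growth inhibition.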

[2] = tested on: HCT-116; assay: Antiproliferation activity against human HCT116 cells assessed as reduction in cell viability at 2 uM incubated for 48 hrs by MTT assay relative to control; assay type: functional
Procedure, shortened: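 HCT116 colon cancer cells screened at a single 2.0 μM concentration. Read-out is percent growth inhibition.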

[3] = molecular target: Bromodomain-containing protein 4 (Homo sapiens, UniProt O60885); assay: Inhibition of BRD4 bromodomain1 (unknown origin) using peptide histone H4 (SGRGACKGGACKGLGAC-KGGAACKRHGSGSK-biotin) as substrate incubated for 15 mins followed by substrate addition measured after 1 hr by alphascreen assay
[4] = tested on: MIA PaCa-2; assay: Antiproliferation activity against human MIAPaCa2 cells assessed as reduction in cell viability at 2.5 uM incubated for 48 hrs by MTT assay relative to control; assay type: functional; procedure, shortened: as §1
[5] = tested on: HCT-116; assay: Antiproliferation activity against human HCT116 cells assessed as reduction in cell viability incubated for 48 hrs by MTT assay; assay type: functional, cell-based; details: HCT-116, 48 h
Procedure, shortened: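 HCT116 cells treated across a concentration gradient. IC50 was taken from dose–response curves, reported as mean ± SD of at least three independent experiments.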

[6] = tested on: CT26; assay: Antitumor activity against mouse CT26 cells xenografted in C57BL/6 mouse assessed as tumor suppression at 20 mg/kg, ip administered for 14 days and measured every two days relative to control; details: C57BL/6, CT26, ip, 336 h, read-out: GI
[7] = tested on: HCT-116; assay: Induction of apoptosis in human HCT116 cells assessed as activation of downstream effector Caspase 3 at 1 uM incubated for 48 hrs by western blot analysis; assay type: functional, cell-based
[8] = tested on: CT26; assay: Anticancer activity against mouse CT26 cells xenografted in C57BL/6 mouse assessed as upregulation in HEXIM1 expression at 20 mg/kg, ip administered for 14 days by hematoxylin staining based immunohistochemical analysis; details: time 14.0 day
[9] = Toxicity in C57BL/6 mouse xenografted with mouse CT26 cells assessed as body weight at 20 mg/kg, ip administered for 14 days and measured every two days; details: in vivo, 336 h
[10] = tested on: CT26; assay: Anticancer activity against mouse CT26 cells xenografted in C57BL/6 mouse assessed as decrease in c-myc expression at 20 mg/kg, ip administered for 14 days by hematoxylin staining based immunohistochemical analysis; details: time 14.0 day
[11] = tested on: CT26; assay: Anticancer activity against mouse CT26 cells xenografted in C57BL/6 mouse assessed as decrease in […] expression at 20 mg/kg, ip administered for 14 days by hematoxylin staining based immunohistochemical analysis; details: time 14.0 day
[12] = tested on: HCT-116; assay: Induction of apoptosis in human HCT116 cells assessed as downregulation of c-myc protein expression at 1 uM incubated for 48 hrs by western blot analysis; assay type: functional, cell-based
Procedure, shortened: (§2)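 HCT116 cells treated at 1 μM for 48 h. Bcl-2, HEXIM1, BRD4 and c-Myc protein levels were measured by western blot.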

[13] = tested on: CT26; assay: Antitumor activity against […] xenografted in C57BL/6 mouse assessed as tumor suppression at 5 mg/kg, iv administered for 14 days and measured every two days relative to control; assay type: functional; details: C57BL/6, CT26, iv, 336 h, time 14 day, read-out: GI
[14] = tested on: HCT-116; assay: Induction of cell cycle arrest in human HCT116 cells assessed as accumulation at G0/G1 phase at 0.16 uM incubated for 48 hrs by flow cytometry; assay type: functional, cell-based
Procedure, shortened: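 HCT116 cells exposed to 0.16 μM for 48 h. Cell cycle phase distribution was measured, including the G0/G1 fraction.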

[15] = tested on: HCT-116; assay: Antiproliferation activity against human HCT116 cells assessed as reduction in cell viability for 12 days by crystal violet staining based plate clone-forming analysis; assay type: functional; details: dose microM 0.008-0.165, time 12.0 day
Procedure, shortened: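 Plate colony-formation assay in HCT116 cells with 12 days of compound exposure at several concentrations.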

[16] = tested on: CT26; assay: Antitumor activity against […] xenografted in C57BL/6 mouse assessed as tumor suppression at 10 mg/kg, iv administered for 14 days and measured every two days relative to control; assay type: functional; details: C57BL/6, CT26, iv, 336 h, time 14 day, read-out: GI
[17] = tested on: HCT-116; assay: Induction of apoptosis in human HCT116 cells assessed as upregulation of HEXIM1 protein expression at 1 uM incubated for 48 hrs by western blot analysis; assay type: functional, cell-based; procedure, shortened: as §2
[18] = tested on: CT26; assay: Anticancer activity against […] xenografted in C57BL/6 mouse assessed as cell morphological changes measured at 20 mg/kg, iv administered for 14 days by hematoxylin staining based immunohistochemical analysis; assay type: functional, organism-based; details: time 14.0 day
[19] = tested on: CT26; assay: Antitumor activity against […] xenografted in C57BL/6 mouse assessed as tumor suppression at 13.6 mg/kg, iv administered for 14 days and measured every two days relative to control; assay type: functional; details: C57BL/6, CT26, iv, 336 h, time 14 day, read-out: GI
[20] = tested on: HCT-116; assay: Induction of apoptosis in human HCT116 cells assessed as decrease in Bcl2 protein expression level at 1 uM incubated for 48 hrs by western blot analysis; assay type: functional, cell-based; procedure, shortened: as §2
[21] = tested on: HCT-116; assay: Induction of apoptosis in human HCT116 cells assessed as upregulation of BRD4 expression at 1 uM incubated for 48 hrs by western blot analysis; assay type: functional, cell-based; procedure, shortened: as §2

Row | SMILES | Activity [1] [%] | Activity [2] [%] | IC50 [3] [nM] | Activity [4] [%] | IC50 [5] [nM] | also measured
1 | Cc1noc(C)c1-c1ccc2c(c1)C(c1ccccc1)N(CCCCCN1C(=O)N(C)c3ccc(-c4c(C)noc4C)cc3C1c1ccccc1)C(=O)N2C (stereo not drawn) | 27.9 | 52 | 56 | 71.3 |  | 
2 | Cc1noc(C)c1-c1ccc2c(c1)C(c1ccccc1)N(Cc1cn(CCCCCCn3cc(CN4C(=O)Nc5ccc(-c6c(C)noc6C)cc5C4c4ccccc4)nn3)nn1)C(=O)N2 (stereo not drawn) | 37.1 | 60.1 | < 2.1 | 57.2 |  | 
3 | Cc1noc(C)c1-c1ccc2c(c1)C(c1ccccc1)N(CCCCCCN1C(=O)N(C)c3ccc(-c4c(C)noc4C)cc3C1c1ccccc1)C(=O)N2C (stereo not drawn) | 44 | 59.7 | 42 | 70.9 | 1100 | 
4 | Cc1noc(C)c1-c1ccc2c(c1)C(c1ccccc1)N(CCCCN1C(=O)N(C)c3ccc(-c4c(C)noc4C)cc3C1c1ccccc1)C(=O)N2C (stereo not drawn) | 46.4 | 59.3 | 13 | 68.2 |  | 
5 | Cc1noc(C)c1-c1ccc2c(c1)C(c1ccccc1)N(Cc1cn(CCOCCn3cc(CN4C(=O)N(C)c5ccc(-c6c(C)noc6C)cc5C4c4ccccc4)nn3)nn1)C(=O)N2C (stereo not drawn) | 23.2 | 49.6 | 4.2 | 64 |  | 
6 | Cc1noc(C)c1-c1ccc2c(c1)C(c1ccccc1)N(CCOCCOCCN1C(=O)N(C)c3ccc(-c4c(C)noc4C)cc3C1c1ccccc1)C(=O)N2C (stereo not drawn) | 7.1 | 43.4 | 31 | 67.3 |  | 
7 | Cc1noc(C)c1-c1ccc2c(c1)C(c1ccccc1)N(Cc1cn(CCOCCOCCOCCn3cc(CN4C(=O)N(C)c5ccc(-c6c(C)noc6C)cc5C4c4ccccc4)nn3)nn1)C(=O)N2C (stereo not drawn) | 61.3 | 83.6 | 7.7 | 68.4 | 162 | inhibition in vivo at 20 mg/kg [6]: 56.1%; Activity [7]: Active; Activity [8]: Active; Activity [9]: Non-Toxic; Activity [10]: Active; Activity [11]: Active; Activity [12]: Active; inhibition in vivo at 5 mg/kg [13]: 68%; Activity [14]: Active; inhibition [15]: Dose-dependent effect; inhibition in vivo at 10 mg/kg [16]: 33.8%; Activity [17]: Active; Activity [18]: Active; inhibition in vivo at 13.6 mg/kg [19]: 11.5%; Activity [20]: Active; Activity [21]: Active
8 | Cc1noc(C)c1-c1ccc2c(c1)C(c1ccccc1)NC(=O)N2C (stereo not drawn) | 11.2 | 14 | 32 | 59.1 | 3340 | inhibition in vivo at 20 mg/kg [6]: 11.5%; Activity [12]: Active; Activity [14]: Active; inhibition [15]: Active; Activity [20]: Active
9 | Cc1noc(C)c1-c1ccc2c(c1)C(c1ccccc1)N(Cc1cn(CCOCCOCCOCCn3cc(CN4C(=O)Nc5ccc(-c6c(C)noc6C)cc5C4c4ccccc4)nn3)nn1)C(=O)N2 (stereo not drawn) | 42.2 | 60.4 | < 2.1 | 66.4 |  | 
10 | Cc1noc(C)c1-c1ccc2c(c1)C(c1ccccc1)N(Cc1cn(CCOCCn3cc(CN4C(=O)Nc5ccc(-c6c(C)noc6C)cc5C4c4ccccc4)nn3)nn1)C(=O)N2 (stereo not drawn) | 52.1 | 55.6 | < 2.1 | 54.4 |  | 
11 | Cc1noc(C)c1-c1ccc2c(c1)C(c1ccccc1)N(Cc1cn(CCn3cc(CN4C(=O)Nc5ccc(-c6c(C)noc6C)cc5C4c4ccccc4)nn3)nn1)C(=O)N2 (stereo not drawn) | 53 | 60.3 | < 2.1 | 62.2 |  | 
12 | Cc1noc(C)c1-c1ccc2c(c1)C(c1ccccc1)N(Cc1cn(CCOCCOCCn3cc(CN4C(=O)Nc5ccc(-c6c(C)noc6C)cc5C4c4ccccc4)nn3)nn1)C(=O)N2 (stereo not drawn) | 21.8 | 60.5 | < 2.1 | 63.2 |  | 
13 | Cc1noc(C)c1-c1ccc2c(c1)C(c1ccccc1)N(CCOCCOCCOCCN1C(=O)N(C)c3ccc(-c4c(C)noc4C)cc3C1c1ccccc1)C(=O)N2C (stereo not drawn) | 42.1 | 35.3 | 19 | 73.4 |  | 
14 | Cc1noc(C)c1-c1ccc2c(c1)C(c1ccccc1)N(CCCCCCCCCCN1C(=O)N(C)c3ccc(-c4c(C)noc4C)cc3C1c1ccccc1)C(=O)N2C (stereo not drawn) | 45.2 | 48.8 |  | 65.2 |  | 
15 | Cc1sc2c(c1C)C(c1ccc(Cl)cc1)=N[C@@H](CC(=O)OC(C)(C)C)c1nnc(C)n1-2 | 9.1 | 23.2 |  | 56.2 | 4210 | 
16 | CCS(=O)(=O)Nc1ccc(Oc2ccc(F)cc2F)c(-c2cn(C)c(=O)c3[nH]ccc23)c1 [MIVEBRESIB] | 36.8 | 69.5 | 2.5 | 64.3 | 550 | 
